A selection: hits, their analogues and other compounds. The true share with any hit is near 2.3%.
Statin myotox sup: suppressors of statin myotoxicity in C2C12 myotubes, primary screen, cell-based, single point, plate reader; C2C12 myotubes + simvastatin, ATP luminescence, 48 h; scaled: DMSO 0, geranylgeraniol control 100; rescue of ATP level, % at 7.49 µM; 330,000 compounds, 0.78% hits;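 active means mean ATP rescue above about 67%, or every replicate alone reaching that limit, limit read from the data, passing the limit was not always enough; inconclusive means no clear call, values can overlap the other calls; inactive means mean under the limit and some replicate under it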;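 further: myotubes were challenged with 10 µM simvastatin during compound exposure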
PDI inh: inhibitors of human PDI, primary screen, biochemical, turbidity, single point, plate reader; 350,000 compounds, 0.052% hits; Protein disulfide-isomerase (Homo sapiens), P07237; AID 588391, 2011; inhibition, % at 10 µM; PDI insulin aggregation turbidity, A650, 90 min;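 active means mean inhibition across replicates of 30% or more, whatever share of single replicates reach that level; inconclusive means mean inhibition below 30% while every single replicate reaches 30%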
ERp5 block: inhibitors of ERp5-driven insulin aggregation, primary screen, biochemical, turbidity, absorbance 650 nm, single point. Protein disulfide-isomerase A6 (Homo sapiens), Q15084. 90 min. inhibition, % at 9.99 µM. 350,000 compounds, 0.05% hits. AID 651711, 2012;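 active means mean replicate inhibition above about 25%, with every replicate also reaching it, limit read from the data, passing the limit was not always enough; inconclusive means only one of those two criteria met; inactive means neither criterion met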
Target sequence (Q15084 whole entry, looked up): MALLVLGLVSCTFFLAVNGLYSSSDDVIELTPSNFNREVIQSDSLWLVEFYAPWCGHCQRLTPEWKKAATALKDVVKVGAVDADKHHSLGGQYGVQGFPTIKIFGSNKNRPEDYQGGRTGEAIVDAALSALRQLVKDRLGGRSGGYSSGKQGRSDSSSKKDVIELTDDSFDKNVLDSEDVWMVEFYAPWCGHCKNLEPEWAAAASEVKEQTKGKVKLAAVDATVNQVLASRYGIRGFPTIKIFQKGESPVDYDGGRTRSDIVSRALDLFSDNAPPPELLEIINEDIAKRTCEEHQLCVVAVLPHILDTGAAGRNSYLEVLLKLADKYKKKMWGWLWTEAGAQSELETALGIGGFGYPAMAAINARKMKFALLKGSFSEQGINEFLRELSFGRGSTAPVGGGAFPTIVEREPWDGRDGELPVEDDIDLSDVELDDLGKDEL
Cneo AK release: Cryptococcus neoformans cell lysis inducers, primary screen, AK release luminescence, single concentration | 360,000 compounds, 0.2% hits | C. neoformans lysis, adenylate kinase release luminescence, 4 h; normalised: neutral wells 0, clomiphene wells 100 | lysis activity, % at 15 µM | AID 651654, 2012;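 active means mean lysis activity across replicates of at least 80%, whatever share of replicates individually reach that level; inactive means mean lysis activity below 80%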
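Signal: Adenylate kinase release luminescence | Assay system: Log-phase Cryptococcus neoformans yeast cells | Input: Cells at 5 × 10^6 per mL | Buffer or medium: Fresh YPD growth medium | Compound: Single dose | Schedule: Static 4 h at 37 °C with compound, 1 h detection | Controls: Clomiphene | Read-out: Luminescence rise reflecting yeast cell lysis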
DENV2 CPE rescue: inhibitors of DENV2 cytopathic effect, primary screen, cell-based, plate reader, single concentration. DENV2-infected cells, cytopathic effect rescue. CPE inhibition, % at 9.99 µM. 350,000 compounds, 1.7% hits. AID 651640, 2012; in the data active means CPE inhibition above about 20%, passing the limit was not always enough; inconclusive means no clear call, values can overlap the other calls; tested in BHK-21 cells;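 further: 0% = median of neutral control wells and 100% = median of positive control wells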
F508del corr: F508del CFTR correction, initial screen, CFBE line, single point | CFBE cells, YFP halide quenching; stimulated with forskolin plus potentiator P3; % fluorescence drop versus neutral controls | activity (quench increase), % at 7.58 µM | 350,000 compounds, 0.36% hits | AID 720511, 2013;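 active means mean added fluorescence quench of at least 8% versus neutral control, with both replicates also reaching 8%; inconclusive means only one of the mean or replicate conditions met; inactive means mean below 8% and not both replicates reaching 8%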;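 further: cells transiently co-express mutant CFTR-F508del with the halide-sensitive YFP; corrector assay measuring rescue of mutant channel to the surface after 24 h compound exposure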
* marks the source's active call; other numbers are inactive results; ? = inconclusive; nt = no result given; ! = not active in a repeat.

SMILES	Statin myotox sup	PDI inh	ERp5 block	Cneo AK release	DENV2 CPE rescue	F508del corr
C[C@H]1CN([C@@H](C)CO)C(=O)Cc2cc(NC(=O)Nc3cccc4ccccc34)ccc2O[C@@H]1CN(C)Cc1ccc2c(c1)OCO2	33	nt	-2	1	-7	-2
CN1C(=O)c2cc(NS(=O)(=O)c3ccc(Cl)cc3)ccc2OC[C@@H]2O[C@H](CC(=O)N3CCc4ccccc4C3)CC[C@H]21	109*	nt	1	-5	40*	3
O=C(C[C@H]1C=C[C@H](NC(=O)C2CCC2)[C@@H](CO)O1)NC1CCC1	0	nt	3	91*	-10	-2
COC(=O)c1cc(C(=O)N2CCN(c3cccc(Cl)c3)CC2)cc([N+](=O)[O-])c1	-5	7	4	nt	1	8.7*
O=C(/C=C/c1ccccc1)NC(=S)NNC(=O)Cc1cccs1	104*	0	nt	1	nt	nt
C[C@@H]1CN([C@H](C)CO)C(=O)Cc2cc(NC(=O)CCC(F)(F)F)ccc2O[C@@H]1CN(C)S(=O)(=O)c1cn(C)cn1	-24	nt	nt	1	-3	-1
Cc1ccc(S(=O)(=O)c2nnn3c2nc(N2CCOCC2)c2ccccc23)cc1C	25	4	1	-5	25*	3
COC(=O)[C@]1(CO)N=C(c2ccc(OCCCO)cc2)O[C@@H]1c1ccccc1CN=[N+]=[N-]	nt	nt	0	-1	51*	-1
C[C@@H]1CN([C@@H](C)CO)C(=O)Cc2cc(NC(=O)c3ccncc3)ccc2O[C@@H]1CN(C)S(C)(=O)=O	11	nt	1	-6	-5	-1
Cc1cc(C(=O)CN2CCN(CC(=O)Nc3ccc(F)cc3)CC2)c(C)n1C1CC1	-2	-5	0	-7	16	23*
CN1C(=O)c2cc(NC(=O)c3ccccc3Cl)ccc2OC[C@@H]2O[C@H](CC(=O)NCC(F)(F)F)CC[C@@H]21	-5	nt	2	-3	6	nt
COc1cc(/C=C/C=C2/CC/C(=C/C=C/c3ccc(O)c(OC)c3)C2=O)ccc1O	nt	39*	1	nt	18	0
N#C[C@H]1[C@H](c2ccccc2-c2ccccc2F)[C@@H](CO)N1C(=O)C1CC1	nt	nt	5	nt	22*	4
C[C@@H]1CN([C@H](C)CO)C(=O)c2cc(C#CCN(C)C)cnc2O[C@H]1CN(C)Cc1ccc(-c2ccccc2)cc1	-11	nt	1	-10	-8	7
O=C(Nc1ccncc1)c1cc(F)cc(F)c1	72*	7	nt	0	nt	nt
O=C(C1CCCCC1)N1CC(=O)N2[C@@H](CO)[C@H](c3ccc(C#Cc4cccc(F)c4)cc3)[C@@H]2C1	nt	nt	-2	nt	15	9.6*
OCC1OCOC2C(CO)OCOC12 (stereo not drawn)	1	nt	-3	-4	123*	-1
C[C@@H]1CN([C@H](C)CO)C(=O)c2cc(NC(=O)CCC(F)(F)F)ccc2O[C@@H]1CN(C)CC1CC1	16	nt	-2	0	-4	1
CC(C)NC(=O)Nc1ccc2c(c1)CC(=O)N([C@@H](C)CO)C[C@@H](C)[C@H](CN(C)C(=O)Nc1ccc3c(c1)OCO3)O2	10	nt	5	85*	nt	3
C[C@@H]1CCCCO[C@@H](CN(C)S(=O)(=O)c2ccc(Cl)cc2)[C@H](C)CN([C@H](C)CO)C(=O)c2cc(NC(=O)Nc3ccc4c(c3)OCO4)ccc2O1	nt	nt	4	38	6	2
COCCn1nnnc1C(c1ccccc1)N1CCN(Cc2ccc3c(c2)OCO3)CC1 (stereo not drawn)	108*	4	nt	2	nt	nt
CCCC#Cc1ccc2c(c1)O[C@H](CN(C)CCC)[C@H](C)CN([C@H](C)CO)S2(=O)=O	2	nt	-9	63	-1	0
C[C@@H]1CCCCO[C@H](CN(C)C(=O)Nc2ccc(F)cc2)[C@@H](C)CN([C@@H](C)CO)C(=O)c2cc(NS(=O)(=O)c3ccccc3)ccc2O1	nt	nt	2	-1	-11	-1
CCOC(=O)C(C)Sc1nc2c(cnn2-c2ccc(C)cc2)c(=O)[nH]1 (stereo not drawn)	97*	1	nt	1	nt	nt
C[C@@H]1CCCCO[C@H](CN(C)C(=O)Nc2cccc3ccccc23)[C@H](C)CN([C@H](C)CO)C(=O)c2cc(NS(=O)(=O)c3ccc(Cl)cc3)ccc2O1	25	nt	-3	-2	58*	-3
SMILES	Statin myotox sup	PDI inh	ERp5 block	Cneo AK release	DENV2 CPE rescue	F508del corr
COc1ccc2c3c([nH]c2c1)[C@H](CO)N(C(=O)NC(C)C)CC31CN(C(=O)C2CCCC2)C1	nt	nt	67*	nt	-2	-1
CCOC(=O)N1CCC(NC(=O)c2ccc3c(c2)N=C(CC)c2cc(C)ccc2S3)CC1	-75	-6	-5	0	7	1
O=C(c1cccnc1)N1CCC(Oc2ccc(C(=O)N3CCCC(O)C3)cc2)CC1 (stereo not drawn)	9	-3	3	111*	-1	-2
C[C@H](CO)N1C[C@H](C)[C@@H](CN(C)S(=O)(=O)c2ccc(F)cc2)Oc2ccc(NC(=O)Nc3ccc(C(F)(F)F)cc3)cc2C1=O	7	-4	-5	1	19	3
CNC(=O)C[C@@H]1CC[C@H]2[C@H](COc3ccc(NC(=O)Nc4cccc(Cl)c4)cc3C(=O)N2C)O1	-3	nt	3	-8	3	-2
O=C(C1CCCCC1)N1CC2(C1)[C@H](c1ccccc1)[C@@H](CO)N2C(=O)NC1CCCC1	nt	nt	-2	nt	-2	3
COCC(C)n1c(C)cc(C(=O)COC(=O)c2oc3ccccc3c2C)c1C (stereo not drawn)	73*	-2	nt	-1	nt	nt
C[C@H]1CCCCO[C@H](CN(C)Cc2ccncc2)[C@@H](C)CN([C@@H](C)CO)C(=O)c2cc(NS(=O)(=O)c3ccc(F)cc3)ccc2O1	nt	nt	2	1	-2	-3
COC(=O)c1ccc(N)cc1O	nt	-19	nt	1	nt	nt
C[C@@H]1CN([C@@H](C)CO)C(=O)c2cc(NC(=O)Cn3cnnn3)ccc2O[C@@H]1CN(C)Cc1ccc(Cl)c(Cl)c1	15	nt	-4	0	52*	-4
O=C(Nc1ccc(C(F)(F)F)cc1)N[C@H]1CC[C@@H](CCn2cc(C3(O)CCCC3)nn2)O[C@@H]1CO	-8	nt	1	1	1	2
CCCNc1ncnc2ccc(Br)cc12	nt	nt	3	56	3	-3
O=C1c2ccccc2C(=O)N1C1CCN(Cc2cccc(OCCO)c2)CC1	nt	nt	-4	-18	11	1
O=C(CSc1nc2nn(-c3ccccc3)c(=O)c-2c2n1CCCCC2)Nc1ccc(OC(F)F)cc1	5	-2	7	-1	-2	8.1*
